Compounds with a hit are over-represented: about 3.4% of the library has one in this group of screens.
GPR7 antag: blocks human GPR7 receptor signaling. P48145. 1.1% of 290,000 active. inhibition, % at 4.4 µM. GPR7-expressing cells, fluorescence antagonist assay; in the data active means inhibition above about 16%, passing the limit was not always enough;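 further: cells stimulated with the agonist NPW; 0% = agonist with vehicle and 100% = vehicle without agonist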
TAAR1 agonist: human TAAR1 agonism. Q96RJ0. CHO RD-HGA16 TAAR1, Fluo-8 calcium fluorescence; vehicle wells 0%, saturating PEA agonist 100%. activation, % at 3 µM. 0.99% of 360,000 active. AID 624467;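 active means activation above the mean activation of all test compounds in the run plus 3 SD, cut at about 38% in these data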
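Test system: RD-HGA16 (CHO) cells co-expressing Gα16 and hTAAR1; dosing: one-point dosing at 3 µM (nominal); timing: 17-24 h seeding, 75 min 37 °C dye, 30 min RT; signal: kinetic Fluo-8 calcium fluorescence; read-out basis: % activation relative to PEA EC100 response; controls: DMSO and PEA EC100; replicates: n 1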
TAAR1 antagonist: antagonists of human TAAR1 | 1.5% of 360,000 active | CHO RD-HGA16 TAAR1, Fluo-8 calcium fluorescence, antagonist | inhibition, % at 3 µM | Q96RJ0 | AID 624466;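 active means inhibition above a per-plate cutoff, the mean inhibition of test compounds on that plate plus 3 SD, cut at about 49% in these data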;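 further: 0% = DMSO plus EC80 beta-PEA response and 100% = DMSO alone without agonist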
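Assay system: CHO-derived RD-HGA16 cells stably expressing human TAAR1 plus Gα16. Timing: 140 s kinetic read after compound, 140 s after agonist. Technique: kinetic Fluo-8 calcium fluorescence measurement. Measure: % inhibition of agonist calcium response.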
LANA-H2B inh: blocks KSHV LANA binding to histone H2A/H2B; 0.6% of 320,000 active; inhibition, % (concentration not given with the values); cell-free LANA-H2A/H2B peptide, fluorescence polarization; Q9QR71; AID 2629; in the data active means inhibition mostly above about 10%, no sharp cut-off; inactive means mostly below about 6.7%
TRPML3 ag: activates the human TRPML3 channel | HEK293 TRPML3-YFP, Fluo-8 calcium fluorescence; 100% = the carbachol control signal | 0.29% of 220,000 active | activation, % at 3 µM | AID 1448;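 active means activation above its plate's cutoff, the mean activation of the plate's test wells plus 3 SD, cut at about 12% in these data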;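 further: 0% = DMSO only wells and 100% = carbachol wells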
Target sequence (Q8TDD5 whole entry, looked up): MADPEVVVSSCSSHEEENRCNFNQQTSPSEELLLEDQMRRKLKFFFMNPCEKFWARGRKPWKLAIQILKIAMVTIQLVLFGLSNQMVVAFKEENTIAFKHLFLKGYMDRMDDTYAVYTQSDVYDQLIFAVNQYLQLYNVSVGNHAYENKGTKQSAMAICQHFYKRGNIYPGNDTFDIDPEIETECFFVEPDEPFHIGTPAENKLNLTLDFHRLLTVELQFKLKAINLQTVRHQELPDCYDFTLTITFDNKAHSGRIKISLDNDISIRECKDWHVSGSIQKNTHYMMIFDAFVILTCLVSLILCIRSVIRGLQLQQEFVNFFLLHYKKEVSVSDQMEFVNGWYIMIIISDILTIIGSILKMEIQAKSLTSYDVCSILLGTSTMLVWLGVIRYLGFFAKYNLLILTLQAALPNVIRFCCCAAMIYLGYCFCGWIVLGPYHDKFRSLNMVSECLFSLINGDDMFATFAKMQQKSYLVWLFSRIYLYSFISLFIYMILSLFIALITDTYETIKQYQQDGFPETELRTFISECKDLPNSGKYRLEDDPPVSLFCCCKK
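Material: HEK293 cells stably carrying human TRPML3-YFP; compound dosing: single dose, 3 µM final nominal compound, 0.3% DMSO final; incubation: 1-h 37 °C dye load, 5-s basal, 120-s post-compound reads; technique: Fluo-8 intracellular calcium fluorescence, excitation 470-495 nm, emission 515-575 nm; read-out basis: percent activation from peak-to-basal fluorescence ratio, scaled between DMSO and carbachol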
zfTRPN1 agonist: activates the zebrafish TRPN1 channel; activation, % at 3 µM; 0.18% of 220,000 active; HEK293 zebrafish TRPN1-YFP, Fluo-8 calcium fluorescence; 100% = response to 87 µM carbachol; AID 1424;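 active means activation above its plate's cutoff, the mean activation of test wells on that plate plus 3 SD, cut at about 19% in these data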;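 further: 0% = DMSO alone and 100% = 87 µM carbachol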
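Control set: carbachol 87 µM as high control, DMSO as low control; system: HEK293 stable line with zebrafish TRPN1-YFP; read-out: % activation versus carbachol response; detection: intracellular calcium fluorescence with Fluo-8; doses: single test compound dose, 3 µM nominal, 0.3% DMSO; schedule: dye 1 h 37 °C plus 30 min RT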
GPR7 antag conf: confirmation of human GPR7 antagonists | shares compounds with GPR7 antag | GPR7-expressing cells, calcium fluorescence antagonist mode | inhibition, % at 4.4 µM | 52% of 2,400 active; in the data active means inhibition above about 24%;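 further: stimulated with the GPR7 agonist NPW; 0% = agonist plus vehicle and 100% = vehicle alone without agonist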
MCHR1 antagonist: counter-screen for GPR7 antagonists: antagonists of human MCHR1. 62% of 2,400 active. inhibition, % at 4.4 µM. MCHR1-expressing cells, fluorescence antagonist assay. shares compounds with GPR7 antag; in the data active means inhibition above about 22%;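 further: 0% = vehicle with agonist and 100% = vehicle without agonist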
* hit, by the source's call; . = no result shown.

SMILES | GPR7 antag | TAAR1 agonist | TAAR1 antagonist | LANA-H2B inh | TRPML3 ag | zfTRPN1 agonist | GPR7 antag conf | MCHR1 antagonist
Cc1c(NC(=O)c2cccs2)cccc1-c1nc2ccccc2s1 | 33* | 26 | 42 | 1 | 2 | 8 | 45* | 64*
CCOC(=O)C1=CCN(S(=O)(=O)c2cccc(Cl)c2)C1c1cccc(Cl)c1 (stereo not given) | . | 2 | 37 | . | . | . | . | .
CCOC(=O)c1ccc(NC(=O)c2ccc3c(c2)C(=O)N(Cc2cccnc2)C3=O)cc1 | 32* | 7 | 16 | -3 | . | . | 30* | 62*
CCCCNC(=O)C[C@@H]1C[C@@]2(C(=O)OCC)CCC=C2N(CCC2=CCCCC2)C1=O | . | 6 | -14 | . | . | . | . | .
COC(=O)C1=C(C)N(Cc2cccc(C(F)(F)F)c2)C(=NCc2cc(OC)c(OC)c(OC)c2)NC1c1ccccc1C(F)(F)F (stereo not given) | . | 3 | 6 | . | . | . | . | .
O=C(NCc1ccccc1Cl)c1ccc(S(=O)(=O)Nc2cccc(C(F)(F)F)c2)cc1 | 24* | 34 | 20 | 2 | 7 | 7 | 32* | 46*
CC(=O)c1ccc(NC(=O)c2cn(C)c(=O)c3ccccc23)cc1 | . | -1 | -22 | . | . | . | . | .
CC(C)(C)[C@H]1COC(=O)[C@@H](Cc2ccc(F)cc2)CC/C=C/C[C@@H](CC(=O)N[C@H](CO)Cc2ccccc2)C(=O)N1 | . | 29 | 29 | 1 | . | . | . | .
CCN(Cc1ccc(OC)c(F)c1)C(C)C(=O)Nc1ccc(S(=O)(=O)N2CCCC2)cc1 (stereo not given) | . | 2 | -1 | 0 | . | . | . | .
CCSc1nsc(NC(=O)Nc2cccc(F)c2)n1 | 36* | 14 | 17 | 11 | . | . | 46* | 60*
COCCN1Cc2cc(C(=O)OC)c3c(c2C1=O)c1cc(F)ccc1n3S(=O)(=O)c1ccc(C)cc1 | . | -2 | -47 | . | . | . | . | .
O=C(NC(Cc1ccccc1)C(=O)O)/C(=C\c1ccccc1)NC(=O)c1ccc(Br)o1 (stereo not given) | -23 | 1 | -26 | -3 | . | . | . | .
CN1CCN(c2ccc(C(F)(F)F)cc2NC(=O)Nc2ccccc2)CC1 | 62* | 52* | 29 | 7 | . | . | 43* | 49*
Cc1ccc(Nc2ncnc3nc[nH]c23)cc1Cl | -7 | -1 | -18 | 0 | 3 | 0 | . | .
Cc1c(C(=O)N2CCN(Cc3ccc4c(c3)OCO4)CC2)sc2ncnc(N3CCN(c4ccccc4)CC3)c12 | 44* | 1 | 19 | -1 | . | . | 44* | 81*
COc1ccc(-c2nc(CN3CCN(c4cc(C)nc(C)c4)CC3)c(C)o2)c2ccccc12 | 11 | 1 | -15 | 1 | 0 | -2 | . | .
Cc1cc(Cl)ccc1OC(C)C(=O)Nc1ccc(S(=O)(=O)N2CCOCC2)cc1 (stereo not given) | 35* | 23 | 31 | -1 | . | . | 24 | 26*
COc1ccc(N(C)S(=O)(=O)c2cccc(C(=O)N(C)Cc3ccc(C)o3)c2)cc1 | 25* | 9 | 4 | 3 | 0 | 0 | 31* | 26*
COC(=O)CCN(Cc1ccc(OC)cc1OC)S(=O)(=O)c1ccccc1Br | . | -1 | -24 | . | . | . | . | .
O=C(c1cccc([N+](=O)[O-])c1)N1CCN(c2cccc(Cl)c2)CC1 | 23* | 0 | 11 | -2 | 1 | 0 | 31* | 24*
COc1ccc(OCCNC(=O)c2ccc3nc(C)c(N(C)Cc4ccc(NC(C)=O)cc4)n3c2)cc1 | . | 4 | 17 | . | . | . | . | .
CCc1ccc(CN(C)C(=O)c2cc(COc3cccc4cnccc34)on2)cc1 | 38* | 2 | 51* | -2 | . | . | 23 | 46*
Clc1ccc(-n2c(SC/C=C/c3ccccc3)nnc2-c2cccnc2)cc1 | 32* | 12 | 7 | 0 | 0 | -1 | 27* | 21
NC(=O)[C@@H]1CCCN1C(=O)[C@@H](Cc1ccccc1)NC(=O)[C@H]1O[C@@H](n2ccc(=O)[nH]c2=O)[C@H](O)[C@@H]1O | . | 1 | -23 | . | . | . | . | .
FC(F)Sc1ccc(NC(=S)NCc2ccccc2)cc1 | 46* | 10 | 27 | -6 | 4 | 9 | 37* | 51*

Screening data (PubChem BioAssay)
